Assay results as given in ChEMBL document CHEMBL5661979, “Pharmacological inhibition of BMK1 suppresses tumor growth through promyelocytic leukemia protein” (Cancer Cell, 2010).
Active and inactive are the calls of the source. The rule behind the calls is not given here.

Assays:
[1] = target: ALK tyrosine kinase receptor (Homo sapiens) (UniProt Q9UM73); assay: Inhibition of ALK (unknown origin) assessed as remaining activity at 10 uM by ATP-competition binding assay relative to control
[2] = target: Cyclin-dependent kinase 13 (Homo sapiens, UniProt Q14004); assay: Inhibition of CHED in human HeLa cells lysate pre incubated for 15 mins followed by ATP acyl phosphate probe addition and measured after 10 mins by LC-MS/MS analysis; assay type: subcellular
Procedure, shortened: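 KiNativ profiling in HeLa lysate (5 mg/mL total protein). Lysate incubated 15 min with inhibitor at 50, 10, 2, 0.8 or 0 μM. ATP or ADP acylphosphate probe then added (5 μM final) and reacted 10 min. Reaction stopped with urea and analysed by targeted MS, using up to four fragment ions per kinase peptide-probe conjugate. % inhibition taken against untreated lysate. Run in duplicate.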

[3] = target: Serine/threonine-protein kinase LATS1 (Homo sapiens, UniProt O95835); assay: Inhibition of LATS1 in human HeLa cells lysate pre incubated for 15 mins followed by ATP acyl phosphate probe addition and measured after 10 mins by LC-MS/MS analysis; assay type: subcellular
Chain of Serine/threonine-protein kinase LATS1 (O95835 whole entry): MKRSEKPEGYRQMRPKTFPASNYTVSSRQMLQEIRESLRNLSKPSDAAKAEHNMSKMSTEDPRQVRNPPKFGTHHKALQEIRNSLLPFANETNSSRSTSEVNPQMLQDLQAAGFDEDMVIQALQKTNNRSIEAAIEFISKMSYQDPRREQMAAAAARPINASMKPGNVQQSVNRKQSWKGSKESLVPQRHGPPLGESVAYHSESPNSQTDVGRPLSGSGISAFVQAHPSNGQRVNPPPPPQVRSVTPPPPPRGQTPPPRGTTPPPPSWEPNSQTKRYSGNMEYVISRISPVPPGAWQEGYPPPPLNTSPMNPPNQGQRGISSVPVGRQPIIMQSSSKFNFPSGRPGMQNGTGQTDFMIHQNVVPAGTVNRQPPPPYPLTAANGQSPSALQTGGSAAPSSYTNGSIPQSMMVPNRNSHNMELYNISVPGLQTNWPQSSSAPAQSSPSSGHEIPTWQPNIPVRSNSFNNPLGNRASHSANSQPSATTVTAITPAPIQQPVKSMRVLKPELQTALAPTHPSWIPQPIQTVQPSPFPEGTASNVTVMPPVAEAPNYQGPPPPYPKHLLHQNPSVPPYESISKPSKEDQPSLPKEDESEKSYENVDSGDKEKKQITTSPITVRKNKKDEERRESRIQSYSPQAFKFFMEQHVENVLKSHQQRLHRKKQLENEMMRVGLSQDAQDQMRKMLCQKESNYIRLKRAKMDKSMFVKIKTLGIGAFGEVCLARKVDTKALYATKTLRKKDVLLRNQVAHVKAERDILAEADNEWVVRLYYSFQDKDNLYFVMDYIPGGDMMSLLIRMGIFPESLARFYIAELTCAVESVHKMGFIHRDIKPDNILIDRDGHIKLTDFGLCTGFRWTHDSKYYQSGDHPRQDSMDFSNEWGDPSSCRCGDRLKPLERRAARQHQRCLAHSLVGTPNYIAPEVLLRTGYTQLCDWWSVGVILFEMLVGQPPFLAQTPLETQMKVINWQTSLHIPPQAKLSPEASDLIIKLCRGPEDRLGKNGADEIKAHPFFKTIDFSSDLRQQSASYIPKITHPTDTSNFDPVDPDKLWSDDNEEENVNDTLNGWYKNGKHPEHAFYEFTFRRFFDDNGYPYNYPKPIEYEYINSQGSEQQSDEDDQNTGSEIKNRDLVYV

[4] = target: Macrophage-stimulating protein receptor (Homo sapiens, UniProt Q04912); assay: Inhibition of RON in human HeLa cells lysate at 2 uM pre incubated for 15 mins followed by ADP acyl phosphate probe addition and measured after 10 mins by LC-MS/MS analysis relative to control; assay type: subcellular; settings: time 25.0 min
[5] = Inhibition of NEK6/7 in human HeLa cells lysate at 2 uM pre incubated for 15 mins followed by ADP acyl phosphate probe addition and measured after 10 mins by LC-MS/MS analysis relative to control; settings: 25 min, condition cancer
[6] = target: T1, Dual specificity mitogen-activated protein kinase kinase 7 (Homo sapiens) (UniProt O14733); assay: Inhibition of MAP2K7 in human HeLa cells lysate at 2 uM pre incubated for 15 mins followed by ADP acyl phosphate probe addition and measured after 10 mins by LC-MS/MS analysis relative to control; assay type: subcellular; settings: time 25.0 min
T1 sequence (whole entry): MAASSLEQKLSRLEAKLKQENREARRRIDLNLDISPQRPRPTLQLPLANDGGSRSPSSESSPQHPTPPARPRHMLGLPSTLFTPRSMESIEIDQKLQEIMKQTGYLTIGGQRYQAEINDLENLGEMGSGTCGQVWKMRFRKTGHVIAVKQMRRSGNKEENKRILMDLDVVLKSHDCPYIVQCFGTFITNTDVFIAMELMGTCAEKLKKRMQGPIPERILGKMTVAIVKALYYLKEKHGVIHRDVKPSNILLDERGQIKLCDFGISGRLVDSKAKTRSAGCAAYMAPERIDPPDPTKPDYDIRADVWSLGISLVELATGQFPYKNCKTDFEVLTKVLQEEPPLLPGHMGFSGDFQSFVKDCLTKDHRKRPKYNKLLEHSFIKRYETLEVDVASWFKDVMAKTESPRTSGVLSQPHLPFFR

[7] = target: Serine/threonine-protein kinase ATR (Homo sapiens, UniProt Q13535); assay: Inhibition of ATR in human HeLa cells lysate at 50 uM pre incubated for 15 mins followed by ATP acyl phosphate probe addition and measured after 10 mins by LC-MS/MS analysis relative to control; assay type: subcellular; settings: time 25.0 min
Procedure, shortened: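 KiNativ-type profiling in HeLa lysate (5 mg/mL total protein). Lysate preincubated 15 min with inhibitor at 50, 10, 2, 0.8 or 0 μM, then ATP or ADP acylphosphate probe added (5 μM final) for 10 min. Reaction stopped with urea and analysed by targeted MS, using up to four fragment ions per kinase peptide-probe conjugate. % inhibition calculated against untreated lysate. Duplicate reactions.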

[8] = target: Serine/threonine-protein kinase 3/4 (Homo sapiens) (UniProt Q13043+Q13188); assay: Inhibition of MST1/2 in human HeLa cells lysate at 50 uM pre incubated for 15 mins followed by ATP acyl phosphate probe addition and measured after 10 mins by LC-MS/MS analysis relative to control; assay type: subcellular; settings: time 25.0 min
Chain of Serine/threonine-protein kinase 3/4 (Homo sapiens) (Q13043 whole entry, looked up): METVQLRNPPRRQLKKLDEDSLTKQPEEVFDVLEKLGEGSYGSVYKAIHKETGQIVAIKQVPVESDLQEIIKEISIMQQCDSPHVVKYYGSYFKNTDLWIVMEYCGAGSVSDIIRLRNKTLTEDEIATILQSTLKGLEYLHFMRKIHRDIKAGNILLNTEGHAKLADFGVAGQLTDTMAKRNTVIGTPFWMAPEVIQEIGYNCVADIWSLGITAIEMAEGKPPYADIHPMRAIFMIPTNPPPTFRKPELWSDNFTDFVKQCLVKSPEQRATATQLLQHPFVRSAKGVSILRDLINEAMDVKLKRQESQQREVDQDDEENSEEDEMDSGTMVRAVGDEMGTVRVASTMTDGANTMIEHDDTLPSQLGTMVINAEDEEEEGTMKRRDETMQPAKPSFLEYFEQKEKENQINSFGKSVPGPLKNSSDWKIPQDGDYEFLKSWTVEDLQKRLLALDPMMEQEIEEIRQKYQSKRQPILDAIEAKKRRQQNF
Chain of Serine/threonine-protein kinase 3/4 (Homo sapiens) (Q13188 whole entry, looked up): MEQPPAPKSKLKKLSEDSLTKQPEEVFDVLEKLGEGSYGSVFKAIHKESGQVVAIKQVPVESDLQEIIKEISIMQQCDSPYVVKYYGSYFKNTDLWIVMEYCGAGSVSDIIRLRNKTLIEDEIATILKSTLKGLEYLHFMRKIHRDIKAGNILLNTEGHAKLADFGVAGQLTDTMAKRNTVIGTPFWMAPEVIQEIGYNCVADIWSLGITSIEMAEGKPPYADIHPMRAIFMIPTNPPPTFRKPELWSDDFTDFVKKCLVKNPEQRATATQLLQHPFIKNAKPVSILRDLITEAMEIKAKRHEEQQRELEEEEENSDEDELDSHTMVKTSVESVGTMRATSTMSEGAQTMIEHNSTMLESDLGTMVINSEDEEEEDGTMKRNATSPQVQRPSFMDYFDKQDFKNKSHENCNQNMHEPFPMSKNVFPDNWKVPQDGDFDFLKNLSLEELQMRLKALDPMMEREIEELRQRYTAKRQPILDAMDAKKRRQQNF

[9] = target: Ribosomal protein S6 kinase beta-2 (Homo sapiens, UniProt Q9UBS0); assay: Inhibition of P70S6KB in human HeLa cells lysate at 50 uM pre incubated for 15 mins followed by ATP acyl phosphate probe addition and measured after 10 mins by LC-MS/MS analysis relative to control; assay type: subcellular; settings: time 25.0 min
RPS6KA1/RPS6KA2/RPS6KA3 = RPS6KA1/RPS6KA2/RPS6KA3 (Homo sapiens, UniProt P51812+Q15349+Q15418); assay: Inhibition of RSK1/2/3 in human HeLa cells lysate at 50 uM pre incubated for 15 mins followed by ATP acyl phosphate probe addition and measured after 10 mins by LC-MS/MS analysis relative to control; assay type: subcellular; settings: time 25.0 min
[10] = target: Rho-associated protein kinase (Homo sapiens, UniProt O75116+Q13464); assay: Inhibition of ROCK1/2 in human HeLa cells lysate at 2 uM pre incubated for 15 mins followed by ATP acyl phosphate probe addition and measured after 10 mins by LC-MS/MS analysis relative to control; assay type: subcellular; settings: time 25.0 min
Chain of Rho-associated protein kinase (O75116 whole entry, looked up): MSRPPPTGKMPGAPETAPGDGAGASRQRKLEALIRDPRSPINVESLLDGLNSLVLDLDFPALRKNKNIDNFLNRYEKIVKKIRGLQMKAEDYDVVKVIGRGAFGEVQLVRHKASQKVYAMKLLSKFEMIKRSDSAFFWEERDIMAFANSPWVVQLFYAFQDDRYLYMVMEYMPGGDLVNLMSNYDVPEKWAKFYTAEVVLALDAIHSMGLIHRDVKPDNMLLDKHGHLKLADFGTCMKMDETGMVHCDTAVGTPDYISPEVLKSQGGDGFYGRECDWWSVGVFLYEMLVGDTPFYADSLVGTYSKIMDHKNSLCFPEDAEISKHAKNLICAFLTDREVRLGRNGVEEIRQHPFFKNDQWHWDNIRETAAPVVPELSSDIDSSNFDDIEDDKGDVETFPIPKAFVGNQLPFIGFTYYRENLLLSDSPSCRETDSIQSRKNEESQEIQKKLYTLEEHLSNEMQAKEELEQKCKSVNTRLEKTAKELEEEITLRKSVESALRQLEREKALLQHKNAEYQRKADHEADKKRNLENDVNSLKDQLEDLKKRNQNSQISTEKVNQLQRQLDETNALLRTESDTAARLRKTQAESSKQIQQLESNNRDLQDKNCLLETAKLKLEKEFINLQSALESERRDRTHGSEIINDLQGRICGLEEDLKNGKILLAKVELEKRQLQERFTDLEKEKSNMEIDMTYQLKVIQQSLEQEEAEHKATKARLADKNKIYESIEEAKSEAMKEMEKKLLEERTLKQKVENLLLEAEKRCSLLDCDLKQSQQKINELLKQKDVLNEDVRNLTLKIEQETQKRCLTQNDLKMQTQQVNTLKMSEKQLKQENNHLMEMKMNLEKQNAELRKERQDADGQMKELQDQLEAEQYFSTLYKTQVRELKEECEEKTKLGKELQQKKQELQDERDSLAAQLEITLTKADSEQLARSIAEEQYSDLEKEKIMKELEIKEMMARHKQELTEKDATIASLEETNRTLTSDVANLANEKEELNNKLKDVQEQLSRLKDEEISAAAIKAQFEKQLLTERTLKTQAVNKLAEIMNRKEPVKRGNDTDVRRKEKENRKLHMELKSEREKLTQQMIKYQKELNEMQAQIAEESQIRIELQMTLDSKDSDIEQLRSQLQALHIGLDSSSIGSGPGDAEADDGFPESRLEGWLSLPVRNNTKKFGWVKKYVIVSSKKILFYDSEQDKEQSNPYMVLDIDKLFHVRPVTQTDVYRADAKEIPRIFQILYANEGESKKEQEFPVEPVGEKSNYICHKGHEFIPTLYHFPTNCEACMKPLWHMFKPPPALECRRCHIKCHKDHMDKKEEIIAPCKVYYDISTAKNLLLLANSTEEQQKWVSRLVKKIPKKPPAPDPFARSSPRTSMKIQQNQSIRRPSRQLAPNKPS
Chain of Rho-associated protein kinase (Q13464 whole entry, looked up): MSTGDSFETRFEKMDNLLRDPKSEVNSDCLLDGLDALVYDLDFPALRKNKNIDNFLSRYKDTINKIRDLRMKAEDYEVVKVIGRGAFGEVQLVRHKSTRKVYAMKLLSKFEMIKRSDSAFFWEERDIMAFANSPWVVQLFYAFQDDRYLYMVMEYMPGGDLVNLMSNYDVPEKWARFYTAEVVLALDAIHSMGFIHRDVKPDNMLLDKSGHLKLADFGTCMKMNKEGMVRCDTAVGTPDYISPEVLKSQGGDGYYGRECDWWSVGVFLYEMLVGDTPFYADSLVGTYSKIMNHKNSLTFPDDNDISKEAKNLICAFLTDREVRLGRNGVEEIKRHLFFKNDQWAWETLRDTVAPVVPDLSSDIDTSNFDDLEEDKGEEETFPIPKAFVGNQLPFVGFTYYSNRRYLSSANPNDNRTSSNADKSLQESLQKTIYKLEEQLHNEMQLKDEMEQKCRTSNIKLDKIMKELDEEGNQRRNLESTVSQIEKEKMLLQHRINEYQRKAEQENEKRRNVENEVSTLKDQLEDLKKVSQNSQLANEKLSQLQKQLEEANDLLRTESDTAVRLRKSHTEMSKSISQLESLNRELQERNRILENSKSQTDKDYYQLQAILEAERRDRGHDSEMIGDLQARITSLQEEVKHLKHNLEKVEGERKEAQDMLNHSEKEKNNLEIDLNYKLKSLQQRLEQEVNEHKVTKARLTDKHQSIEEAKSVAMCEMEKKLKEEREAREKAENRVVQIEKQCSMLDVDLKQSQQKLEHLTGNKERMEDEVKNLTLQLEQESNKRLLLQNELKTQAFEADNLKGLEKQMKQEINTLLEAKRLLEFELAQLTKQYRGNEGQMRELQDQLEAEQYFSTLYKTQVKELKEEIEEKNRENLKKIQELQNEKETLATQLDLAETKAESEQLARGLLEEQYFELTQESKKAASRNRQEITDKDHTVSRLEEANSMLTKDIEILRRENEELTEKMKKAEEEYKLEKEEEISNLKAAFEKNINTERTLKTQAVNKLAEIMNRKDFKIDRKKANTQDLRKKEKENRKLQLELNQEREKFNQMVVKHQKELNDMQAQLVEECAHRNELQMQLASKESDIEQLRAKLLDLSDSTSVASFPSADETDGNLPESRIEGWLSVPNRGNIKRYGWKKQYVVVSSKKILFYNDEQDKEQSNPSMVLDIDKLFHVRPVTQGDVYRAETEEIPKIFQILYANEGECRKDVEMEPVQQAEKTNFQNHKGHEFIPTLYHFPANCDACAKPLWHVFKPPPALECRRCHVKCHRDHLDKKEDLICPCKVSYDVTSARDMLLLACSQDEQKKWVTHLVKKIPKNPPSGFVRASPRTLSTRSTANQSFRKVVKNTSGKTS

[11] = target: T2, Non-receptor tyrosine-protein kinase TNK1 (Homo sapiens) (UniProt Q13470); assay: Inhibition of recombinant TNK1 (unknown origin) expressed in HEK293 cells at 0.08 to 10 uM incubated for 15 mins in presence of 32P-gamma-ATP; assay type: cell-based; settings: dose 0.08-10 µM
T2 sequence (whole entry): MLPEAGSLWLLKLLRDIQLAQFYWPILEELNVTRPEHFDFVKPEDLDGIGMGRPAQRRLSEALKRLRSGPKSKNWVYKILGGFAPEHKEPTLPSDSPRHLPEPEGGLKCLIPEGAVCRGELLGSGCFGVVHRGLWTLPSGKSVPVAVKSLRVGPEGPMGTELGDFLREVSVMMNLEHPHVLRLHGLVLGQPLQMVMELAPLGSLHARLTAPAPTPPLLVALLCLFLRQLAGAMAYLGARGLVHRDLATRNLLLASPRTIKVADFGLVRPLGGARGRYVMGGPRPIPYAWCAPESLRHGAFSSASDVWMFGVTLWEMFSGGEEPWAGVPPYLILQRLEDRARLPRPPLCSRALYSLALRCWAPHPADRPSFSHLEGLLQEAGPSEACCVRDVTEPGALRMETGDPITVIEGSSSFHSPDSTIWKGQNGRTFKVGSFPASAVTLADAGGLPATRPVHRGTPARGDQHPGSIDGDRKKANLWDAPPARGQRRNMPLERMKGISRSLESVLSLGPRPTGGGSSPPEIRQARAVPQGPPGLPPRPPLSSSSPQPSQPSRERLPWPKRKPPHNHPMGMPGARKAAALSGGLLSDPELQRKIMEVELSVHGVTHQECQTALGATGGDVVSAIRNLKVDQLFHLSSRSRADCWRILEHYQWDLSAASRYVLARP

[12] = AUCinfinity in Sprague-Dawley rat at 2 mg/kg, po measured up to 8 hrs by LC-MS/MS analysis; assay type: ADME, organism-based; settings: in vivo
Procedure, shortened: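 Sprague-Dawley rats given one intravenous dose or one oral dose of 2 mg/kg. Plasma drug concentrations were followed over time, with samples taken out to 8 hr after dosing. PK parameters (clearance, volume of distribution, half-life, oral bioavailability, Cmax) were calculated from these concentration–time data.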

## CCOc1cc(N2CCC(O)CC2)ccc1Nc1ncc2c(n1)N(C)c1ccccc1C(=O)N2C
[1]
  Activity: 29%
[2]
  IC50: > 50 µM
[3]
  IC50: > 50 µM
[4]
  inhibition: 23.7%
[5]
  inhibition at 2 µM: 6.4%
[6]
  inhibition: 17.9%
[7]
  inhibition: 13.9%
[8]
  inhibition: 11.3%
[9]
  inhibition: 3%
RPS6KA1/RPS6KA2/RPS6KA3
  inhibition: 0.9%
[10]
  inhibition: 0.1%
[11]
  inhibition: Active
[12]
  AUC(0-inf): 1.9 µM·h
